# A selection: hits, their analogues and other compounds. The true share with any hit is near 2.3%.
# b-catenin transl – beta-catenin nuclear translocation modulation; HeLa beta-catenin nuclear translocation, immunofluorescence imaging; nuclear translocation activity, % at 5 µM; actives 0.3% (n = 190,000);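 active = nuclear translocation activity above 50% at 5 µM, with a well cell count of 50 or more; inconclusive = wells under 50 cells across six images, flagged as toxic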;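 also: per-cell ratio of nuclear to cytoplasmic median beta-catenin stain intensity; plate controls were DMSO negative control for no effect and GSK-3 inhibitor IX positive control for full effect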
#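 assay system = human HeLa cells, endogenous beta-catenin | times = compound treatment 24 h, 37°C, 5% CO2 | detection = Anti-beta-catenin immunofluorescence on PFA-fixed, Triton-permeabilized cells, DAPI nuclei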
# MT stabilize HCS – microtubule stabilizers in HeLa cells | actives 0.83% (n = 200,000) | HeLa tubulin immunostaining HCS, 24 h; share of cells brighter than vehicle mean+2SD | AID 2205 | % tubulin-high responders, % at 10 µM;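 active = plate Z-score above 3 for both tubulin-high and condensed-nucleus cell shares, with cell loss under 80%, at 10 µM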;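 also: anti alpha tubulin signal scored within the nucleus-defined area of each cell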
# Dynein cargo inh – dynein cargo transport inhibition; actives 0.47% (n = 220,000); z-score, hits read low; AID 1381; 3617.4 mouse cells, GR-EGFP nuclear translocation imaging; test concentration mostly 20 µM; stimulated with dexamethasone, 1 µM; stronger effect = lower value;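 active = plate z-score of nuclear minus cytoplasmic receptor signal below a set negative limit, without overly bright fluorescence or cell loss, cut at about -3.5 in these data, passing the limit was not always enough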;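 also: z-score of nuclear minus cytoplasmic ring GR-EGFP intensity difference per well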
#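 Buffer or medium: tet-free medium with charcoal-stripped serum / Also added: dexamethasone agonist, 1.0 µM final, for 30 min / Timing: induction 48 h, compound 1 h, agonist 30 min / Measured by: high-content fluorescence imaging after fixation / Read-out: nuclear-to-cytoplasmic GR-EGFP distribution per well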
# Insulin prom up – MIN6 insulin promoter up-regulation; z-score at 5 µM; MIN6 insulin promoter-GFP reporter, high-content imaging; stronger effect = higher value; actives 0.3% (n = 190,000);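 active = z-score above 3 at 5 µM with at least 500 cells counted in the well; inconclusive = wells under 500 cells, flagged as cytotoxic or low count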
# Autophagy mod – modulators of autophagy; MEF GFP-LC3 puncta imaging; test concentration mostly 10 µM; calls only at 10 µM (by protocol); actives 0.98% (n = 190,000);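 active = percentage of spot-positive cells more than 3 SD above its plate mean, without a fluorescence outlier flag or 80% toxicity; inconclusive = no clear call, values can overlap the other calls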;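 also: spot-positive cell cutoff set from DMSO-treated cells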
# Starred values were filed as active, the others as inactive; i = inactive; ? = inconclusive; · = not tested or not shown; + = active, no number.
SMILES,b-catenin transl,MT stabilize HCS,Dynein cargo inh,Insulin prom up,Autophagy mod
CCOC(=O)CC1C(=O)NCCN1S(=O)(=O)c1ccc(Cl)c(Cl)c1 (centres undefined),-0.3,1.0,0.265,-1.28,i
Cc1ccc(Nc2cc(=O)oc3ccccc23)c(C)c1,0.9,26.8*,-0.364,0.17,i
Cc1ccc(Nc2nc(NCCCN3CCOCC3)nc(N)c2[N+](=O)[O-])cc1,1.8,2.8,2,-0.27,+
CCc1nnc(NC(=O)CSc2nnc(-c3ccccc3OC)n2-c2ccc(C)cc2)s1,2.2,1.8,-0.508,0.59,i
Cc1ccsc1-c1nc(CN(C)C(C2CC2)C2CC2)c(C)o1,-0.1,0.8,0.287,-1.18,i
COC(=O)NC(=S)Nc1ccc(Oc2ccc(Cl)cc2)c(Cl)c1,2.6,1.3,-0.886,0.27,i
CC1=CC(=Nc2c(C)n(C)n(-c3ccccc3)c2=O)C=C(C)C1=O,-0.8,4.5,-1.3,2.37,i
O=C(NN=C1CCN(Cc2ccccc2)CC1)c1cccc(S(=O)(=O)Nc2ccccc2Cl)c1,0.1,2.7,-0.222,3.03*,i
CCN(CC)c1nc(C)c(C(=S)Nc2cc([N+](=O)[O-])ccc2Cl)s1,·,2.5,-0.738,2.92,+
C/C(=N\NC(=O)CC1N=C(Cc2ccccc2)NNC1=O)c1ccc(C)cc1 (centres undefined),-0.1,30.8*,-0.294,-1.12,i
COc1ccc(C(=O)NC(=S)Nc2cccc(S(=O)(=O)N3CCOCC3)c2)cc1,-0.1,22.4*,-0.471,-0.73,i
COc1ccc(CCn2c(N)c(C(=O)NCc3ccco3)c3nc4ccccc4nc32)cc1,13.5,15.2*,0.388,0.17,i
CCOC(=O)c1cnn(-c2nc(-c3ccc(C)cc3)cs2)c1C(F)(F)F,-1.7,28.7*,-0.752,-0.67,i
COc1ccc(NC(=S)NC(=O)/C=C/c2ccco2)cc1,0.0,2.7,-0.0454,-0.89,i
O=C(C(=O)N1CCCC1CO)N1CCCC1CO (centres undefined),-3.3,3.5,-1.28,0.1,i
CCOc1ccc(OCC)c(NC(=O)CN2CCN(c3cccc(C)c3)C(C)C2)c1 (centres undefined),0.5,43.4*,0.687,-0.38,i
CC(C)n1c(C(=O)OCC(=O)NCc2ccc3c(c2)OCO3)cc2sccc21,-1.3,41.6*,-0.891,-1.02,i
Cc1ccc(Nc2nc(NCCCN3CCOCC3)nc(N)c2[N+](=O)[O-])cc1C,-0.2,3.8,-1.13,-0.82,i
Cc1cccc(NC(=O)CN2C(=O)N/C(=C/c3cc(C)n(C(C)C)c3C)C2=O)c1,·,1.3,-0.373,·,i
CC(C)(C)c1ccc(Cn2c(=N)n(CC(O)c3ccco3)c3ccccc32)cc1 (centres undefined),-1.4,9.5*,-0.0321,-5.45,i
Cc1cc(N2CCN(C)CC2)ccc1NC(=O)c1c2c(nc3ccccc13)CCN(Cc1ccccc1)C2,-2.8,2.8,1.14,-5.24,?
COC(=O)c1c(-c2ccc(C)cc2)csc1NC(=O)Cc1ccc(OC)c(OC)c1,·,2.8,0.0901,·,i
Cc1ncc(CO)c2c1OC(C)(C)OC2,0.2,·,·,·,·
CC(=O)N(Cc1ccc(Br)cc1)c1cccc(C)c1C,51.8*,16.1,-0.326,-0.24,i
Cn1[nH]c(C(F)(F)F)c(C=Nc2ccc(Cl)cc2)c1=O,-1.8,3.2,1.8,0.06,i
SMILES,b-catenin transl,MT stabilize HCS,Dynein cargo inh,Insulin prom up,Autophagy mod
CN(C)c1ccc(/C=N/NC(=O)c2ccccc2)cc1,2.5,14.0*,0.195,-0.21,i
Clc1cccc(CSc2nnc(-c3ccccn3)n2Cc2ccco2)c1,0.1,6.1,-2.07,-1.25,i
Cc1cc(NC(=O)c2noc3c2CCCC3)no1,·,2.6,0.707,0.35,+
CC(NC(=O)CSc1ncccc1C(=O)O)C1CC2CCC1C2 (centres undefined),0.1,·,-1.09,-0.3,·
Cc1ccc2nc3sc(C(=O)N4CCCc5ccccc54)c(N)c3cc2c1,0.0,28.1*,-0.621,2.29,i
CCSc1nnc(-c2ccncc2)o1,-0.7,3.3,0.481,0.01,i
OC1(c2ccc3c(c2)OCO3)CCN(Cc2ccc(F)cc2)CC1,0.6,·,-1.01,-0.15,·
Cc1ccc(NS(=O)(=O)c2ccccc2)c2c1CC(C)(C)O2,-1.6,26.7*,0.213,1.43,i
CCN(CC)C(=O)c1sc2nc(-c3cccs3)cc(-c3cccs3)c2c1N,-3.7,·,0.946,·,·
CCOC(=O)c1ccccc1Nc1cn(C(C)=O)c2ccccc12,·,2.8,1.17,·,+
CCN(CC)CCn1c(=S)[nH]c2cc(Cl)ccc2c1=O,-1.4,2.2,-0.778,-1.23,i
CCCNc1sc(S(=O)(=O)CCC)nc1S(=O)(=O)c1ccc(C)cc1,-3.3,2.2,0.811,1.28,i
Cc1cccc(C)c1NC(=O)NCc1ccco1,-0.2,·,1.39,-0.22,·
CCc1ccc(NSc2ccccc2[N+](=O)[O-])cc1,1.0,46.2*,1.33,-0.07,i
O=C(Nc1ccc(Br)cn1)c1cccc2c1-c1ccccc1C2=O,1.0,36.3*,1.43,·,i
COC(=O)CSC1=C(C#N)C(c2ccsc2)CC(=O)N1 (centres undefined),-0.1,44.8*,-0.46,0.31,i
CCCSc1ccc2nc(NC(=O)OC)[nH]c2c1,·,20.0*,0.279,·,i
Cc1cc(C)cc(N(CCC(=O)Nc2nnc(C3CC3)s2)S(=O)(=O)c2ccc(Cl)cc2)c1,-1.8,19.0*,-0.207,·,i
CSc1nc(N(C)NC(=O)c2ccc(F)cc2)c2ccccc2n1,2.6,33.2*,-0.499,-0.05,i
CC1CCCN(c2nc3nonc3nc2Nc2ccccc2F)C1 (centres undefined),0.3,2.4,2.08,0.21,i
COc1ccccc1Nc1nc(-c2ccc3c(c2)NC(=O)CO3)cs1,0.0,23.7*,-0.798,-0.46,i
CCOC(=O)c1ccc(NC(=S)N(CCCN2CCCC2)Cc2ccco2)cc1,2.2,4.2,-0.439,0.05,i
COC(=O)/C=c1/s/c(=C(\C#N)C(=O)NCc2ccco2)n(-c2ccc(C)cc2)c1=O,-1.6,2.4,-0.79,0.43,+
COc1cccc(N=Nc2c(N)[nH]n3c(=O)c4c(nc23)CCCC4)c1,0.6,3.3,-0.0338,0.13,+
C=CCn1c(Oc2cccc(C)c2)nc2c1c(=O)n(C)c(=O)n2C,1.0,0.9,-0.169,·,i
Cc1ccc(CNC(=O)Cc2ccc(-n3cccc3)cc2)cc1,-2.5,10.2,-0.566,-0.29,i

# Screening results as filed in PubChem BioAssay.
